In ChEMBL document CHEMBL3616437, “Thiazole compounds with activity against Cryptococcus gattii and Cryptococcus neoformans in vitro” (Eur J Med Chem, 2015):
Converted amounts (≈) assume the structure as drawn.

Columns and labels:
[1] = test system: Cryptococcus gattii species complex; assay: Ratio of compound MIC for Cryptococcus gattii LMM818 in presence of amphotericin B to compound MIC for Cryptococcus gattii LMM818 in absence of amphotericin B by checkerboard microtiter test; assay type: functional, Cryptococcus bacillisporus
Summary of the method: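 Checkerboard microdilution: eight two-fold dilutions of test compound (0.11 to 15.6 µM) crossed with amphotericin B (0.025 to 3.9 µM, in DMSO) or fluconazole (0.48 to 62.5 µM, in water). Inoculum per CLSI M27-A3 in RPMI-MOPS pH 7.0, 1-5 x10^3 cells/mL. Growth 48 to 72 h. Effective MIC is the combination concentration giving complete inhibition. FICs derived from MICs in combination versus alone.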

[2] = Selectivity index, ratio of IC50 for African green monkey Vero cells to MIC for Cryptococcus neoformans ATCC 24067; assay type: toxicity, cell-based
[3] = test system: Cryptococcus gattii species complex; assay: Antifungal activity against Cryptococcus gattii 1913ER after 48 to 72 hrs by broth microdilution method; assay type: functional, Cryptococcus bacillisporus
Summary of the method: (§1)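 CLSI M27-A3 broth microdilution in RPMI with L-glutamine, buffered to pH 7.0 with 0.165 M MOPS. Colonies grown twice on SDA, 48 h at 35°C. Inoculum set to 70% transmittance at 530 nm, then diluted to 1-5 x10^3 cells/mL. Test agents dissolved in DMSO, serially diluted, tested at 0.1 to 62.5 µM. Plates held at 35°C for 48-72 h. MIC is the lowest concentration giving an optically clear well, read visually against drug-free growth controls.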

[4] = test system: Cryptococcus neoformans; assay: Antifungal activity against Cryptococcus neoformans CN31 after 48 to 72 hrs by broth microdilution method; assay type: functional
Summary of the method: (§2)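 CLSI M27-A3 broth microdilution. Isolates subcultured twice on SDA, 48 h at 35°C. Saline suspension adjusted to 70% transmittance at 530 nm, then diluted to 1-5 x10^3 cells/mL in RPMI with L-glutamine, 0.165 M MOPS, pH 7.0. Compounds in DMSO, tested at […]. 35°C for 48-72 h. MIC read visually as the lowest concentration giving an optically clear well.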

[5] = test system: Cryptococcus neoformans; assay: Antifungal activity against Cryptococcus neoformans VM-MCMMPI after 48 to 72 hrs by broth microdilution method; assay type: functional; summary of the method: as §2
[6] = test system: Cryptococcus neoformans; assay: Antifungal activity against Cryptococcus neoformans 27JF after 48 to 72 hrs by broth microdilution method; assay type: functional; summary of the method: as §2
[7] = test system: Cryptococcus neoformans; assay: Antifungal activity against Cryptococcus neoformans WP after 48 to 72 hrs by broth microdilution method; assay type: functional; summary of the method: as §2
[8] = test system: Vero; assay: Cytotoxicity against African green monkey Vero cells assessed as cell viability measured after 48 hrs by MTT assay; assay type: cell-based; settings: Chlorocebus sabaeus
Summary of the method: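 VERO cells in D-MEM with 5% FBS, used up to 20 passages. Seeded 1 x 10^4 cells/well, pre-incubated 24 h at 37°C. Exposed 48 h at 37°C, 5% CO2, to eight nonserial dilutions from 100 to 0.0128 µM, with 0.5% DMSO control. MTT reduction read-out, corrected for background and blank. IC50 reported as median with 95% CI. Triplicate, two independent experiments.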

[9] = test system: Cryptococcus gattii species complex; assay: Antifungal activity against Cryptococcus gattii L24/01 after 48 to 72 hrs by broth microdilution method; assay type: functional, Cryptococcus bacillisporus; summary of the method: as §1
[10] = test system: Cryptococcus gattii species complex; assay: Antifungal activity against Cryptococcus gattii 547/OTTI-97-PI-10 after 48 to 72 hrs by broth microdilution method; assay type: functional, Cryptococcus bacillisporus; summary of the method: as §1
[11] = test system: Cryptococcus neoformans; assay: Antifungal activity against Cryptococcus neoformans ATCC 62066 after 48 to 72 hrs by broth microdilution method; assay type: functional
[12] = Selectivity index, ratio of IC50 for C57BL/6 mouse peritoneal macrophages to MIC for Cryptococcus neoformans ATCC 24067
Summary of the method: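 SI = IC50/MIC. Thioglycollate-elicited peritoneal macrophages from C57BL/6 mice are seeded at 1 x 10^5/well. They are exposed for 48 h at 37°C to eight concentrations from 100 to 0.0128 µM. Viability read by MTT versus 0.5% DMSO control, triplicate in two experiments.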

[13] = Cytotoxicity against C57BL/6 mouse peritoneal macrophages assessed as cell viability measured after 48 hrs by MTT assay; assay type: cell-based; settings: C57BL/6, Peritoneal macrophage cell
Summary of the method: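 Thioglycollate-elicited peritoneal macrophages from male C57BL/6 mice, 6–8 weeks old, in RPMI with 10% FBS. Seeded 1 x 10^5 cells/well, pre-incubated 24 h at 37°C. Exposed 48 h at 37°C, 5% CO2, to eight nonserial dilutions from 100 to 0.0128 µM, with 0.5% DMSO control. MTT read-out, % inhibition versus DMSO control. IC50 reported as median with 95% CI. Triplicate, two independent experiments.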

[14] = test system: Cryptococcus gattii species complex; assay: Antifungal activity against Cryptococcus gattii 196L/03 after 48 to 72 hrs by broth microdilution method; assay type: functional, Cryptococcus bacillisporus; summary of the method: as §1
[15] = test system: Cryptococcus neoformans; assay: Antifungal activity against Cryptococcus neoformans ATCC 28957 after 48 to 72 hrs by broth microdilution method; assay type: functional; summary of the method: as §2
[16] = test system: Cryptococcus gattii species complex; assay: Antifungal activity against Cryptococcus gattii LMM818 after 48 to 72 hrs by broth microdilution method; assay type: functional, Cryptococcus bacillisporus; summary of the method: as §1
[17] = test system: Cryptococcus bacillisporus; assay: Antifungal activity against Cryptococcus gattii ATCC 32608 after 48 to 72 hrs by broth microdilution method; assay type: functional; summary of the method: as §1
[18] = test system: Cryptococcus gattii species complex; assay: Antifungal activity against Cryptococcus gattii L28/02 after 48 to 72 hrs by broth microdilution method; assay type: functional, Cryptococcus bacillisporus; summary of the method: as §1
[19] = test system: Cryptococcus neoformans; assay: Antifungal activity against Cryptococcus neoformans F10 after 48 to 72 hrs by broth microdilution method; assay type: functional; summary of the method: as §2
[20] = test system: Cryptococcus neoformans; assay: Antifungal activity against Cryptococcus neoformans ATCC 24067 after 48 to 72 hrs by broth microdilution method; assay type: functional; summary of the method: as §2
[21] = test system: Cryptococcus gattii species complex; assay: Antifungal activity against Cryptococcus gattii 23/10993 after 48 to 72 hrs by broth microdilution method; assay type: functional, Cryptococcus bacillisporus; summary of the method: as §1
[22] = test system: Cryptococcus neoformans; assay: Antifungal activity against Cryptococcus neoformans 5396 after 48 to 72 hrs by broth microdilution method; assay type: functional; summary of the method: as §2
[23] = test system: Cryptococcus gattii species complex; assay: Antifungal activity against Cryptococcus gattii ICB181 after 48 to 72 hrs by broth microdilution method; assay type: functional, Cryptococcus bacillisporus; summary of the method: as §1
[24] = test system: Cryptococcus neoformans; assay: Antifungal activity against Cryptococcus neoformans LMM820 after 48 to 72 hrs by broth microdilution method; assay type: functional; summary of the method: as §2
[25] = test system: Cryptococcus gattii species complex; assay: Antifungal activity against Cryptococcus gattii 135L/03 after 48 to 72 hrs by broth microdilution method; assay type: functional, Cryptococcus bacillisporus; summary of the method: as §1
[26] = test system: Cryptococcus gattii species complex; assay: Antifungal activity against Cryptococcus gattii L27/01 after 48 to 72 hrs by broth microdilution method; assay type: functional, Cryptococcus bacillisporus; summary of the method: as §1
[27] = test system: Cryptococcus neoformans; assay: Antifungal activity against Cryptococcus neoformans 28JF after 48 to 72 hrs by broth microdilution method; assay type: functional; summary of the method: as §2
[28] = test system: Cryptococcus neoformans; assay: Antifungal activity against Cryptococcus neoformans 96806 after 48 to 72 hrs by broth microdilution method; assay type: functional; summary of the method: as §2

COc1ccc(-c2csc(N/N=C/C3CCCCC3)n2)cc1
fractional inhibitory concentration index (FICI) [1]: 1.46
selectivity ratio [2]: 52.6
MFC [3]: 3.9 µM (≈ 1.23 µg/mL)
MIC [3]: 2.2 µM (≈ 0.694 µg/mL)
MFC [4]: 3.9 µM (≈ 1.23 µg/mL)
MIC [4]: 1.9 µM (≈ 0.599 µg/mL)
MFC [5]: 3.9 µM (≈ 1.23 µg/mL)
MIC [5]: 2.2 µM (≈ 0.694 µg/mL)
MFC [6]: 7.8 µM (≈ 2.46 µg/mL)
MIC [6]: 3.5 µM (≈ 1.1 µg/mL)
MFC [7]: 3.9 µM (≈ 1.23 µg/mL)
MIC [7]: 3.2 µM (≈ 1.01 µg/mL)
IC50 [8]: > 100 µM
MFC [9]: 3.9 µM (≈ 1.23 µg/mL)
MIC [9]: 2.9 µM (≈ 0.915 µg/mL)
MFC [10]: 3.9 µM (≈ 1.23 µg/mL)
MIC [10]: 2.6 µM (≈ 0.82 µg/mL)
MFC [11]: 7.8 µM (≈ 2.46 µg/mL)
MIC [11]: 1.9 µM (≈ 0.599 µg/mL)
Ratio [12]: 52.63
IC50 [13]: > 100 µM
MFC [14]: 3.9 µM (≈ 1.23 µg/mL)
MIC [14]: 2.9 µM (≈ 0.915 µg/mL)
MFC [15]: 3.9 µM (≈ 1.23 µg/mL)
MIC [15]: 2.2 µM (≈ 0.694 µg/mL)
MFC [16]: 7.8 µM (≈ 2.46 µg/mL)
MIC [16]: 4.5 µM (≈ 1.42 µg/mL)
MFC [17]: 3.9 µM (≈ 1.23 µg/mL)
MIC [17]: 2.9 µM (≈ 0.915 µg/mL)
MFC [18]: 7.8 µM (≈ 2.46 µg/mL)
MIC [18]: 4.2 µM (≈ 1.32 µg/mL)
MFC [19]: 3.9 µM (≈ 1.23 µg/mL)
MIC [19]: 2.2 µM (≈ 0.694 µg/mL)
MIC [20]: 1.9 µM (≈ 0.599 µg/mL)
MFC [21]: 3.9 µM (≈ 1.23 µg/mL)
MIC [21]: 2.6 µM (≈ 0.82 µg/mL)
MFC [22]: 3.9 µM (≈ 1.23 µg/mL)
MIC [22]: 2.2 µM (≈ 0.694 µg/mL)
MFC [23]: 1.9 µM (≈ 0.599 µg/mL)
MIC [23]: 1.4 µM (≈ 0.442 µg/mL)
MFC [24]: 7.8 µM (≈ 2.46 µg/mL)
MIC [24]: 3.2 µM (≈ 1.01 µg/mL)
MFC [25]: 3.9 µM (≈ 1.23 µg/mL)
MIC [25]: 2.6 µM (≈ 0.82 µg/mL)
MFC [26]: 3.9 µM (≈ 1.23 µg/mL)
MIC [26]: 2.2 µM (≈ 0.694 µg/mL)
MFC [27]: 7.8 µM (≈ 2.46 µg/mL)
MIC [27]: 3.5 µM (≈ 1.1 µg/mL)
MFC [28]: 1.9 µM (≈ 0.599 µg/mL)
MIC [28]: 1.9 µM (≈ 0.599 µg/mL)

COc1ccc(-c2csc(N/N=C(\C)CCO)n2)cc1
fractional inhibitory concentration index (FICI) [1]: 4.98
selectivity ratio [2]: 111
MFC [3]: 1.9 µM (≈ 0.554 µg/mL)
MIC [3]: 0.9 µM (≈ 0.262 µg/mL)
MFC [4]: 7.8 µM (≈ 2.27 µg/mL)
MIC [4]: 0.5 µM (≈ 0.146 µg/mL)
MFC [5]: 3.9 µM (≈ 1.14 µg/mL)
MIC [5]: 0.5 µM (≈ 0.146 µg/mL)
MFC [6]: 7.8 µM (≈ 2.27 µg/mL)
MIC [6]: 1.2 µM (≈ 0.35 µg/mL)
MFC [7]: 3.9 µM (≈ 1.14 µg/mL)
MIC [7]: 0.9 µM (≈ 0.262 µg/mL)
IC50 [8]: > 100 µM
MFC [9]: 3.9 µM (≈ 1.14 µg/mL)
MIC [9]: 1.4 µM (≈ 0.408 µg/mL)
MFC [10]: 3.9 µM (≈ 1.14 µg/mL)
MIC [10]: 1.7 µM (≈ 0.495 µg/mL)
MFC [11]: 15.6 µM (≈ 4.55 µg/mL)
MIC [11]: 0.6 µM (≈ 0.175 µg/mL)
Ratio [12]: 222
IC50 [13]: > 100 µM
MFC [14]: 3.9 µM (≈ 1.14 µg/mL)
MIC [14]: 1.4 µM (≈ 0.408 µg/mL)
MFC [15]: 3.9 µM (≈ 1.14 µg/mL)
MIC [15]: 0.6 µM (≈ 0.175 µg/mL)
MFC [16]: 3.9 µM (≈ 1.14 µg/mL)
MIC [16]: 1.4 µM (≈ 0.408 µg/mL)
MFC [17]: 3.9 µM (≈ 1.14 µg/mL)
MIC [17]: 1.4 µM (≈ 0.408 µg/mL)
MFC [18]: 3.9 µM (≈ 1.14 µg/mL)
MIC [18]: 1.4 µM (≈ 0.408 µg/mL)
MFC [19]: 3.9 µM (≈ 1.14 µg/mL)
MIC [19]: 0.7 µM (≈ 0.204 µg/mL)
MIC [20]: 0.45 µM (≈ 0.131 µg/mL)
MFC [21]: 3.9 µM (≈ 1.14 µg/mL)
MIC [21]: 1.4 µM (≈ 0.408 µg/mL)
MFC [22]: 3.9 µM (≈ 1.14 µg/mL)
MIC [22]: 0.5 µM (≈ 0.146 µg/mL)
MFC [23]: 1.9 µM (≈ 0.554 µg/mL)
MIC [23]: 0.7 µM (≈ 0.204 µg/mL)
MFC [24]: 3.9 µM (≈ 1.14 µg/mL)
MIC [24]: 0.5 µM (≈ 0.146 µg/mL)
MFC [25]: 3.9 µM (≈ 1.14 µg/mL)
MIC [25]: 0.9 µM (≈ 0.262 µg/mL)
MFC [26]: 1.9 µM (≈ 0.554 µg/mL)
MIC [26]: 0.8 µM (≈ 0.233 µg/mL)
MFC [27]: 3.9 µM (≈ 1.14 µg/mL)
MIC [27]: 0.6 µM (≈ 0.175 µg/mL)
MFC [28]: 3.9 µM (≈ 1.14 µg/mL)
MIC [28]: 0.9 µM (≈ 0.262 µg/mL)
